We go through 17 compounds from ChEMBL document CHEMBL4177755, “Combating Drug-Resistant Fungi with Novel Imperfectly Amphipathic Palindromic Peptides” (J Med Chem, 2018).

Series [1] deals with Candida albicans. Briefly: Antifungal activity against Candida albicans cgmcc 2.2086 after 48 hrs by broth microdilution method. It is filed as functional. As to conditions: cgmcc 2.2086, 48 h. An outline of the steps:
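Modified CLSI M27-A2 broth microdilution. Yeast at (0.5−1) × 10^3 CFU/mL in MOPS-buffered RPMI 1640 was mixed 1:1 with peptide serially diluted in 0.2% BSA and incubated 48 h at 28 °C. Absorbance was read at 492 nm; MIC is the lowest concentration inhibiting 95% of growth. Triplicate, three biological replicates.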
Background: In broth dilution the organism is exposed to a series of concentrations in liquid medium.

A short description of series [2]: Cytotoxicity against mouse RAW264.7 cells assessed as cell viability at 2 to 32 uM after 24 hrs by MTT assay relative to control. Conditions: read-out: Activity. Type of series: cell-based. An outline of the steps:
(§1)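 MTT viability assay. RAW264.7 or HEK293T cells at (1.0−2.0) × 10^5 per well were exposed to a peptide concentration series for 24 h at 37 °C in 5% CO2. MTT was then added at 0.5 mg/mL final for 4 h; formazan was dissolved in DMSO and read at 570 nm. Results average three independent trials.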
Background: Tetrazolium assays rely on reduction of a dye to a coloured formazan, in cell work by metabolically active cells.

Series [3] is described as follows: Cytotoxicity against HEK293T cells assessed as cell viability at 2 to 32 uM after 24 hrs by MTT assay relative to control. Type of series: cell-based, HEK-293T. Conditions: human, read-out: Activity. An outline of the steps:
as §1

A further series relates to RAW264.7. Briefly: Cytotoxicity against mouse RAW264.7 cells assessed as decrease in cell viability at 64 uM after 24 hrs by MTT assay relative to control. As to conditions: raw264.7, 24 h. It is filed as cell-based. An outline of the steps:
as §1

The next series concerns HEK-293T. Briefly: Cytotoxicity against HEK293T cells assessed as decrease in cell viability at 64 uM after 24 hrs by MTT assay relative to control. It is filed as cell-based. As to conditions: human. An outline of the steps: as §1
Series [4] deals with Candida albicans. Briefly: Antifungal activity against Candida albicans cgmcc 2.2086 in presence of 12.5% human heat-inactivated serum by broth dilution method. Type of series: functional.
Series [5] deals with Candida albicans. The series can be described thus: Antifungal activity against Candida albicans cgmcc 2.2086 in presence of 25% human heat-inactivated serum by broth dilution method. It is filed as functional.
Series [6] deals with Candida albicans. The series can be described thus: Antifungal activity against Candida albicans cgmcc 2.2086 in presence of 50% human heat-inactivated serum by broth dilution method. Type of series: functional.
For series [7], the system named is Candida albicans. The series can be described thus: Fungicidal activity against Candida albicans cgmcc 2.2086 at MFC after 5 hrs by time-kill assay. Type of series: functional. An outline of the steps: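 Time-kill: E. coli ATCC 25922 or C. albicans cgmcc 2.2086 was exposed to peptide at 1× MBC/MFC. At intervals, aliquots were diluted and spread on MHA (bacteria, counted after 24 h at 37 °C) or YPDA (yeast, counted after 48 h at 28 °C). Values are means of three independent assays.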

The test system of series [8] is Escherichia coli. The series can be described thus: Induction of cell wall permeabilization in Escherichia coli ATCC 25922 assessed as increase in NPN uptake by fluorescence spectrophotometric method. Type of series: functional, organism-based. An outline of the steps: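 Log-phase cells at OD600 0.2 in 5 mM HEPES (pH 7.4, 5 mM glucose) were preloaded with 10 μM NPN for 30 min, then peptide was added. Fluorescence (ex 350/em 420 nm) was followed until it plateaued and converted to % NPN uptake against initial and maximal fluorescence. Triplicate.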

The subject of series [9] is Lipid bilayer. Briefly: Binding affinity to phosphatidylcholine/phosphatidylethanolamine/phosphatidylinositol/ergosterol large unilamellar vesicle assessed as induction of calcein leakage after 15 mins by spectrofluorophotometric method. An outline of the steps: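 Compositions were PG/CL/PE 2:1:7 w/w/w (E. coli membrane mimic; lines 4,5) and PC/PE/PI/ergosterol 5:4:1:2 w/w/w/w (fungal membrane mimic; lines 2,3). Lipids underwent 20 freeze–thaw cycles and were extruded through 100 nm filters; free calcein was removed by gel filtration.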

Series [10] concerns Lipid bilayer. Briefly: Binding affinity to phosphatidylcholine/cholesterol large unilamellar vesicle assessed as induction of calcein leakage at 2 to 32 uM after 15 mins by spectrofluorophotometric method. Conditions: 0.25 h. An outline of the steps:
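Large unilamellar vesicles were made from PG/CL/PE (2:1:7), PC/PE/PI/ergosterol (5:4:1:2) or PC/cholesterol (10:1), loaded with 70 mM calcein in Tris/NaCl/EDTA buffer at pH 7.4, frozen and thawed 20 times, and extruded through 100 nm filters. Free dye was removed by gel filtration, and peptide-induced calcein release was measured.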

Series [11] relates to Escherichia coli. Briefly: Induction of membrane damage in Escherichia coli ATCC 25922 assessed as appearance of roughened and broken membrane at MBC after 1 hr by scanning electron microscopy. It is filed as functional, organism-based. An outline of the steps:
(§2)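 E. coli ATCC 25922 was treated at 1× MBC and C. albicans cgmcc 2.2086 at 1× MFC, each for 1 h. Untreated control cells were processed in parallel without peptide. Surface morphology was imaged by AFM and SEM, and ultrastructure by TEM.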

Series [12] deals with Candida albicans. The series can be described thus: Induction of membrane damage in Candida albicans cgmcc 2.2086 assessed as membrane deformation at MFC after 1 hr by scanning electron microscopy. Type of series: functional, organism-based. An outline of the steps:
as §2

Series [13] concerns Candida albicans. The series can be described thus: Induction of membrane damage in Candida albicans cgmcc 2.2086 assessed as intracellular content leakage at MFC after 1 hr by scanning electron microscopy. Type of series: functional, organism-based. An outline of the steps: (§3)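 E. coli ATCC 25922 or C. albicans cgmcc 2.2086 were treated with peptide at 1× MBC/MFC for 1 h alongside peptide-free controls, then imaged by AFM, SEM or TEM for membrane and ultrastructural changes.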

The test system of series [14] is Candida albicans. The series can be described thus: Induction of membrane damage in Candida albicans cgmcc 2.2086 assessed as membrane deformation at MFC after 1 hr by atomic force microscopy. Type of series: functional, organism-based. An outline of the steps:
as §2

The subject of series [15] is Escherichia coli. The series can be described thus: Change in membrane morphology in Escherichia coli ATCC 25922 assessed as loss of intracellular contents at MBC after 1 hr by transmission electron microscopy. It is filed as functional, organism-based. An outline of the steps: as §3
In series [16] the test system is Candida albicans. Briefly: Induction of membrane damage in Candida albicans cgmcc 2.2086 assessed as empty regions formation of cytoplasm at MFC after 1 hr by transmission electron microscopy. It is filed as functional, organism-based. An outline of the steps: as §3
Series [17] deals with Escherichia coli. Briefly: Induction of reactive oxygen species generation in Escherichia coli ATCC 25922 at 0.5 to 4 uM after 1 hr by DCFH-DA dye-based spectrofluorophotometric method. Type of series: functional, organism-based. An outline of the steps:
(§4)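 E. coli ATCC 25922 and C. albicans cgmcc 2.2086 cells were exposed to a range of peptide concentrations up to 32 μM. ROS levels were read by fluorescence and expressed relative to untreated cells. Values are mean ± SEM of three independent experiments.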

In series [18] the test system is Candida albicans. Briefly: Induction of reactive oxygen species generation in Candida albicans cgmcc 2.2086 after 1 hr by DCFH-DA dye-based spectrofluorophotometric method. It is filed as functional, organism-based. An outline of the steps:
as §4

A further series concerns Lipopolysaccharide (LPS). The series can be described thus: Displacement of BODIPY-TR-cadaverine from Escherichia coli O111:B4 LPS at 4 uM after 1 hr by spectrofluorophotometric method relative to control. An outline of the steps: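 Fluorescence-based displacement assay: peptide displaces BODIPY-TR-cadaverine from LPS; polymyxin B served as the LPS-binding reference.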

For series [19], the system named is Escherichia coli. Briefly: Disruption of cytoplasmic membrane electrical potential in Escherichia coli ATCC 25922 at MBC after 800 secs by DiSC3-5 dye-based fluorescence spectrophotometric method. It is filed as functional, organism-based.
The test system of series [20] is Candida albicans. The series can be described thus: Disruption of cytoplasmic membrane electrical potential in Candida albicans cgmcc 2.2086 at MFC after 800 secs by DiSC3-5 dye-based fluorescence spectrophotometric method. It is filed as functional, organism-based. An outline of the steps:
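Cells were loaded with the membrane potential-sensitive dye DiSC3-5, and its release on peptide treatment (various concentrations, including 1× MBC/MFC) was monitored as increasing fluorescence over 800 s.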

Values after ≈ are worked out from the molar mass of the structure shown. Active and inactive are the calls of the source. The rule behind the calls is not given here.

Take H-FFRRFRRFF-NH2: the MIC95 against Candida albicans [1] was 16 µM.
Still for that read-out and setting: next, H-RLRLLLRLR-NH2: 8 µM.
For the compound H-WWRRWRRWW-NH2, the viability at 24 h, up to 32 µM in series [2] and in [3] was 70 to 80% in each case. Further, the Activity entry in the series on RAW264.7 and in the series with HEK-293T was “Toxic” each time. Moreover, the MIC95 in the series with Candida albicans [1] turned out to be 8 µM.
In the series with Candida albicans [1], H-RWRWWWRWR-NH2 gave an MIC95 of 8 µM.
Same read-out and setting: next, H-RFRFFFRFR-NH2: 8 µM.
The same measure, in the same setting: next, H-RIRIIIRIR-NH2: 4 µM.
As for H-RWWRRWRRWWR-NH2, the viability at 24 h, up to 32 µM in series [2] and in series [3] was 70 to 80% in each case. Further, the Activity result with RAW264.7 and in the series on HEK-293T was “Toxic” in each case. Also, the MIC95 against Candida albicans [1] came out at 4 µM.
In the series on Candida albicans [1], H-RRFRFFFRFRR-NH2 returned an MIC95 of 4 µM.
On the same count and under the same terms, next, H-RFFRRFRRFFR-NH2: 8 µM.
In general, MIC refers to the least concentration at which growth counts as inhibited. As a reminder, the inhibition is the relative decrease from the control value, in per cent. Regarding H-RRIRIIIRIRR-NH2, the MIC95 in the series on Candida albicans [1] stood at 2 µM. Moreover, the MIC in the series on Candida albicans [4] amounted to 2 µM; in the series on Candida albicans [5], 4 µM; with Candida albicans [6], 8 µM. Also, the Activity with Candida albicans [7] is greater than 99.99%; with Escherichia coli [8] it was “Dose-dependent effect”; with Lipid bilayer [9], “Dose-dependent effect”; with Lipid bilayer [10], “Not Active”; with Candida albicans [18], “Dose-dependent effect”. Besides, the outcome in the series on Escherichia coli [11], in the series with Candida albicans [12], in the series with Candida albicans [13], in the series on Candida albicans [14], in the series with Escherichia coli [15] and in the series with Candida albicans [16] was Active. In addition, the outcome in the series on Escherichia coli [17] was inactive. The compound also showed an inhibition with Lipopolysaccharide (LPS) of 68%.
H-RLLRRLRRLLR-NH2 registered an MIC95 in the series on Candida albicans [1] of 8 µM.
Regarding `CC[C@H](C)[C@H](NC(=O)CN)C(=O)NCC(=O)N[C@@H](C)C(=O)N[C@H](C(=O)N[C@@H](CC(C)C)C(=O)N[C@@H](CCCCN)C(=O)N[C@H](C(=O)N[C@@H](CC(C)C)C(=O)N[C@H](C(=O)N[C@H](C(=O)NCC(=O)N[C@@H](CC(C)C)C(=O)N1CCC[C@H]1C(=O)N[C@@H](C)C(=O)N[C@@H](CC(C)C)C(=O)N[C@H](C(=O)N[C@@H](CO)C(=O)N[C@@H](Cc1c[nH]c2ccccc12)C(=O)N[C@H](C(=O)N[C@@H](CCCCN)C(=O)N[C@@H](CCCNC(=N)N)C(=O)N[C@@H](CCCCN)C(=O)N[C@@H](CCCNC(=N)N)C(=O)N[C@@H](CCC(N)=O)C(=O)N[C@@H](CCC(N)=O)C(N)=O)[C@@H](C)CC)[C@@H](C)CC)[C@@H](C)O)[C@@H](C)O)C(C)C)C(C)C` [MELITTIN], the MIC95 against Candida albicans [1] was 4 µM (≈ 11.4 µg/mL). Also, the MIC in the series with Candida albicans [4] was 32 µM; in the series with Candida albicans [5], 32 µM; in the series on Candida albicans [6] it was 64 µM. The result with Lipid bilayer [10] was Active. Also, the outcome in the series on Escherichia coli [19] and in the series on Candida albicans [20] was Active.
As for H-RRWRWWWRWRR-NH2, the MIC95 in the series with Candida albicans [1] was 4 µM.
Turning to H-IIRRIRRII-NH2, the MIC95 in the series on Candida albicans [1] turned out to be 64 µM.
Still for that read-out and setting: next, H-RIIRRIRRIIR-NH2: 16 µM; H-RRLRLLLRLRR-NH2: 8 µM.
On the same count and under the same terms, next, H-LLRRLRRLL-NH2: 32 µM.
